Screening data as filed in PubChem.
Rows were chosen to be rich in hits. Some 2.6% of all compounds tested hit in one or more screens of this group.
NR2E3 ag-1 – activates human photoreceptor nuclear receptor NR2E3 | Q9Y5X4 | GST-NR2E3/biotin-RetCOR TR-FRET, 1536-well | inhibition of corepressor binding, % at 4.78 µM | 320,000 compounds, 0.12% hits | AID 2300;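 active = percent inhibition above the cutoff of mean plus 3 SD of all tested compounds, set per screening campaign, cut at about 20% in these data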;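 also: 0% = DMSO wells and 100% = biotin wells as full block of FRET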
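Format: 1536-well format; test system: GST-NR2E3 and biotin-RetCOR proteins; read-out basis: percent inhibition of TR-FRET ratio; timing: 5 h incubation at 4 °C; detection: time-resolved FRET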
NR1D1 modulator – modulators of human Rev-erb alpha DNA binding; P20393; Rev-erbα–FITC-DNA binding, fluorescence polarization, 90 min; activity, % at 10 µM; 370,000 compounds, 0.79% hits;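 active = activity above about 14%, limit read from the data; passing the limit was not always enough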;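 also: 0% = DMSO wells with 35 nM protein and 100% = DMSO wells with 750 nM protein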
Target sequence (P20393 whole entry, looked up): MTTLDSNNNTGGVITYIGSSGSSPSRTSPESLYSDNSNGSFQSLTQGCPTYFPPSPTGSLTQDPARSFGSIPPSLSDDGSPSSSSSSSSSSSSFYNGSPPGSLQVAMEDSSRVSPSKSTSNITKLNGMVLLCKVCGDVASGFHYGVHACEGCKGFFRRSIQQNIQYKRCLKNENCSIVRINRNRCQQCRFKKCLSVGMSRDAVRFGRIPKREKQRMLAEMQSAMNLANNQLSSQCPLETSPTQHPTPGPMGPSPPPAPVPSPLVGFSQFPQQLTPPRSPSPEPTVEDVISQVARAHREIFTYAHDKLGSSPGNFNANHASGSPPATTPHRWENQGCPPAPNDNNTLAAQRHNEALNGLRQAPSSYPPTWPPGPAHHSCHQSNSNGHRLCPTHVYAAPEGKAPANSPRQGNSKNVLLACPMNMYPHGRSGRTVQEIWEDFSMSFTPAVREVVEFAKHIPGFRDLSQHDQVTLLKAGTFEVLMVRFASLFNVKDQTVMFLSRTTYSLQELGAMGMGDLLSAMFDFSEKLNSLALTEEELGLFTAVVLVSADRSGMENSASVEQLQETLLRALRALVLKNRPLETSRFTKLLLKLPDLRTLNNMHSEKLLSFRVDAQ
rCAG binder – molecules binding r(CAG) RNA repeats | 370,000 compounds, 1.3% hits | inhibition, % at 3 µM | AID 651821 | r(CAG) RNA repeat, TO-PRO-1 dye displacement fluorescence;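 active = inhibition above the plate cutoff, the mean of all test compounds on that plate plus 3 SD, cut at about 35% in these data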;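 also: 0% = DMSO alone and 100% = 100 µM mitoxantrone as full dye displacement; higher means more dye released from RNA so lower well fluorescence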
NR2E3 ag-2 – human photoreceptor-specific nuclear receptor agonism; Q9Y5X4; CHO-S Gal4-NCOR/VP16-NR2E3 two-hybrid, luciferase; inhibition of corepressor binding, % at 3.98 µM; 360,000 compounds, 0.35% hits; AID 602229;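 active = inhibition above the mean of all tested compounds plus 3 SD, cut at about 70% in these data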;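 also: 0% = DMSO with NR2E3 transfected cells and 100% = cells lacking NR2E3 construct; higher means lower luciferase signal from less NR2E3 corepressor binding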
PG9 Ab binder – binds the HIV-1 gp120 antibody PG9; TR-FRET gp120-PG9 antibody binding; inhibition, % at 6.7 µM; 360,000 compounds, 0.43% hits; AID 624416; in the data active = inhibition above about 8.5%
Rev-erbA confirm – Rev-erb alpha (human) modulation, hit confirmation; AID 1259319; activation, % at 25 µM; Rev-erb alpha FITC-DNA binding, fluorescence polarization, 90 min; shares compounds with NR1D1 modulator; 3,000 compounds, 61% hits;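 active = activation at or above a set limit, or at least 3 SD above the negative control mean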;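 also: 0% = 35 nM protein with DMSO and 100% = 750 nM protein high control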
RORg counter – RORgamma DNA-binding activity, dose-response counter-screen. shares compounds with NR1D1 modulator. purified RORgamma protein-FITC-DNA binding, fluorescence polarization. IC50, µM. 910 compounds, 8% hits;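 active = Compounds whose fitted half-maximal concentration for disrupting protein-DNA binding is below 10 micromolar; the record names Rev-erb in its text, so the target is in doubt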
An asterisk follows results filed as active; i = inactive; · = no result shown.

SMILES	NR2E3 ag-1	NR1D1 modulator	rCAG binder	NR2E3 ag-2	PG9 Ab binder	Rev-erbA confirm	others
COc1ccc(C2=Nc3ccccc3C2(O)CCN2C(=O)c3ccccc3C2=O)cc1 (stereo not given)	·	-5	5	-12	0	·
CCOC(=O)c1ccc(NC(=O)C2CC(O)CN2S(=O)(=O)c2ccc(C)cc2)cc1 (stereo not given)	·	21*	1	2	1	1
CCC(=O)c1cn(CC(=O)Nc2cccc(OC)c2)c2ccccc12	5	26*	6	-3	-1	18
COc1ccccc1N=C1SC(C(=O)Nc2cccc(Cl)c2Cl)C(N)=C1C(N)=O (stereo not given)	1	-1	18	11	0	·
COc1ccc(-c2ccc(C(=O)NCc3ccc(F)c(F)c3)c3occc23)c(C)c1	·	-3	4	-8	0	·
C[C@@H]1CN([C@@H](C)CO)C(=O)CCCn2cc(nn2)CO[C@H]1CN(C)C(=O)c1ccc2ccn(C)c2c1	·	0	2	-20	-2	·
COc1cc(NC(=O)c2n[nH]c(=O)c3ccccc23)cc(OC)c1	-2	26*	-2	13	7	20*
Nc1cc(=O)[nH]c(SCC(=O)Nc2ccc(N3CCOCC3)cc2)n1	·	3	6	6	1	·
CCOc1cc(/C=C2\C(=O)N(c3nc(-c4ccc(Br)cc4)cs3)N=C2c2ccccc2)ccc1O	2	·	·	-6	·	·
CC(=O)c1ccc(NC(=O)c2ccc(NC(=O)c3ccco3)cc2)cc1	-4	·	·	10	·	·
CCOC(=O)c1sc(=NC(=O)c2cc(OC)c(OC)c(OC)c2)n(C)c1C	-1	30*	-3	10	28*	-4
O=C1c2ccccc2C(=O)c2[nH]cnc21	·	0	3	-5	2	·
COc1ccccc1CNC(=O)c1c(O)c2cc(OC)c(OC)cc2[nH]c1=O	3	28*	-1	12	0	19*
CC(=O)c1ccc(NC(=O)COc2ccccc2C(=O)Nc2ccccc2)cc1	-2	-2	15	-12	-3	·
O=C(c1cc(COc2cccc3cccnc23)on1)N1CCC[C@H]1CO	·	-7	0	-16	-1	·
Cn1c(SCC(=O)c2ccc3c(c2)Cc2ccccc2-3)nnc1-c1ccccc1	-75	62*	11	-42	2	47*	RORg counter=7.5*
CCOc1nc2ccccc2nc1NS(=O)(=O)c1ccccc1	11	-1	6	5	3	·
COC(=O)Cn1c(=NC(=O)CCS(=O)(=O)c2ccccc2)sc2c(OC)ccc(OC)c21	4	82*	2	-18	-1	39*	RORg counter=>40
COC(=O)[C@]12C[C@H](CC(=O)NCc3cccc4ccccc34)C(=O)N(Cc3ccc(Cl)cc3Cl)C1=C[C@H](COCc1ccccc1)O[C@@H]2C	·	5	12	·	·	·
N#Cc1cc2cc3c(cc2nc1SCC(=O)N1CCOCC1)OCCO3	-1	17*	1	11	0	7
COC(=O)c1c(-c2cccc(C)c2)csc1NC(=O)C1CCCO1 (stereo not given)	-3	24*	-3	-9	1	27*
O=S1(=O)CC(N2CCCC2)CN1Cc1cn(Cc2ccc(C(F)(F)F)cc2)nn1 (stereo not given)	·	5	2	·	-3	·
CCCCc1ccc(NC(=O)COC(=O)c2ccc3ncsc3c2)cc1	·	17*	3	-33	-1	-6
Cc1cc(Br)cn2c(Cc3cccc(Cl)c3)c(C3CCCCC3)nc12	·	-1	9	·	0	·
COc1ccc(-c2ccc(=O)n(CC(=O)Nc3ccc4c(c3)OCCO4)n2)cc1	-2	18*	0	1	1	11
SMILES	NR2E3 ag-1	NR1D1 modulator	rCAG binder	NR2E3 ag-2	PG9 Ab binder	Rev-erbA confirm	others
O=c1[nH]c(=O)n(Cc2ccco2)c2c1C(C(F)(F)F)(C(F)(F)F)N=C(CCc1ccccc1)N2	-4	2	-4	-7	-1	·
CCOC(=O)c1nn(-c2ccc(F)cc2)c(=O)cc1OCC(=O)Nc1ccc(F)c(F)c1	-2	170*	3	3	-1	129*	RORg counter=i
CCOC(=O)c1sc2nc(C)nc(Nc3ccc(OC)cc3)c2c1C	-2	31*	-3	-10	2	13
COC(=O)N(C)C[C@@H]1OCc2cnnn2CCCC(=O)N([C@H](C)CO)C[C@@H]1C	·	0	3	-10	-1	·
CCC(CC)COC(=O)C1=C(C)NC(=O)NC1c1ccccc1Br (stereo not given)	-2	17*	-7	-9	-1	15
CCNc1ccc2noc3c2c1C(=O)c1ccccc1-3	-23	49*	i	-45	2	57*	RORg counter=>40
Cc1ccc(S(=O)(=O)c2c(N)n(CCCO)c3nc4ccccc4nc23)cc1	3	2	4	4	-1	·
CCOC(=O)c1c(NC(=O)c2c(Br)cnn2CC)sc(C)c1C	-2	28*	-2	-31	1	12
CC(=O)C1=C(O)C(=O)N(c2ccc(S(N)(=O)=O)cc2)C1c1cccc([N+](=O)[O-])c1 (stereo not given)	-6	-4	6	-17	0	·
CCOC(=O)Cn1c(=NC(=O)c2cccs2)sc2cc(C(=O)OC)ccc21	-4	85*	0	-35	1	75*	RORg counter=>40
N#Cc1c(N2CCSCC2)nsc1-c1ccccc1Cl	·	23*	0	-47	4	28*
N#CCOc1ccccc1CNC[C@H]1O[C@@H](n2cnc(C(N)=O)n2)[C@H](O)[C@@H]1O	·	16*	3	-22	1	-7
O=C1CSC(c2ccccc2)N1Nc1nc(N2CCOCC2)nc(N2CCOCC2)n1 (stereo not given)	1	22*	-6	4	-2	5
Cc1cc(N2CCN(C(=O)OC(C)(C)C)C[C@H]2C)ccc1N1C[C@@H](C)O[C@@H](C)C1	·	3	-3	·	-1	·
C=CCOc1ccc(/C=C/C(=O)OCc2csc(CC(=O)Nc3ccccc3C)n2)cc1	-1	-3	6	6	0	·
CC1(C(=O)Nc2cccc(C#N)c2)CCN1C(=O)CCc1ccccc1 (stereo not given)	·	6	3	34	-1	·
Cc1ccc(-n2c(N)c(C#N)c(-c3ccc(Cl)cc3)c(C#N)c2=O)cc1	2	49*	13	4	0	39*	RORg counter=>40
CCOc1ccc(OCC(=O)OCC(=O)Nc2ccccc2C#N)cc1	·	-4	-2	12	-1	·
COc1cc(NC(=O)Cn2cnc3c(OCc4ccccc4)ncnc32)cc(OC)c1OC	·	-2	0	-7	1	·
O=C1N=c2ccccc2=C1c1sc(=S)n(NC(=O)c2cccc(O)c2)c1O	·	1	11	-5	-5	·
